Data set [1] can be described thus: Oral bioavailability in BALB/c mouse at 10 mg/kg. In kind it is ADME, organism-based. The following applies: in vivo.
Data set [2] in a line: Plasma clearance in BALB/c mouse at 2 mg/kg, iv. Type of data set: ADME, organism-based. Further details: dose 2 mg/kg, route intravenous.
Data set [3] can be described thus: Inhibition of S-nitrosoglutathione reductase expressed in Escherichia coli using GSNO as substrate measured for 3 mins by spectrophotometry.
Data set [4] in a line: Toxicity in po dosed CD-1 mouse administered qd for 4 days measured on day 5. Type of data set: organism-based. To be noted: in vivo. Put shortly: (§1)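 Read-out was the no observable adverse effect level (NOAEL) in mg/kg/day.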
The species named for another data set is Homo sapiens. The experiment in a line: Inhibition of human recombinant delta2 opioid receptor at 10 uM by radioligand displacement assay. Put shortly:
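Off-target screen measuring percent inhibition of receptor radioligand binding, with test compound at 10 μM.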
(Loss of bound radioactivity is the signal in a displacement assay; it reports binding, not function.)

For data set [5], the system named is Mus musculus. The experiment in a line: Antiasthmatic activity in ovalbumin-sensitized iv dosed BALB/c mouse assessed as inhibition of methacholine-induced bronchoconstriction administered from 30 mins to 48 hrs prior to metacholine-challenge by whole body plethysmography. Type of data set: functional, organism-based.
In data set [6] the test system is Mus musculus. The experiment in a line: Antiinflammatory activity in C57B1/6 mouse IBD model assessed as inhibition of DSS-induced inflammatory response at 1 mg/kg, iv or po administered for 10 days from 2 days prior to and up to 2 days post DSS-challenge. Type of data set: functional, organism-based. Further details: dose 1 mg/kg. An outline of the steps: (§2)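 Mouse model of DSS-induced IBD. Dosing was oral or IV at 1 and 10 mg/kg/day for 10 days.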

Data set [7] is described as follows: Toxicity in iv dosed CD-1 mouse administered qd for 4 days measured on day 5. Type of data set: organism-based. The following applies: in vivo. An outline of the steps:
as §1

In data set [8] the test system is Mus musculus. As to the kind of experiment: Antiasthmatic activity in ovalbumin-sensitized BALB/c mouse assessed as inhibition of ovalbumin-induced easonophil infiltration in lungs at >/= 0.0005 mg/kg, iv administered from 30 mins to 72 hrs prior to assessment by light microscopy. In kind it is functional, organism-based. Further details: dose 0.0005 mg/kg. An outline of the steps: (§3)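 Ovalbumin-induced asthma model in mice, dosed by single IV administration. Read-out was eosinophil infiltration into the lungs.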

Data set [9] has as its system Mus musculus. The experiment in a line: Antiinflammatory activity in C57B1/6 mouse IBD model assessed as inhibition of DSS-induced inflammatory response at 10 mg/kg, iv or po administered for 10 days from 2 days prior to and up to 2 days post DSS-challenge. In kind it is functional, organism-based. Details: dose 10 mg/kg. An outline of the steps:
as §2

Data set [10] relates to Mus musculus. The experiment in a line: Antiasthmatic activity in ovalbumin-sensitized BALB/c mouse assessed as inhibition of methacholine-induced bronchoconstriction at >/= 0.01 mg/kg, iv administered from 30 mins to 48 hrs prior to metacholine-challenge by whole body plethysmography. Type of data set: functional, organism-based. Details: dose 0.01 mg/kg.
The target of data set [11] is Voltage-gated inwardly rectifying potassium channel KCNH2 (Homo sapiens, UniProt Q12809). The experiment in a line: Inhibition of human ERG.
Sequence of Voltage-gated inwardly rectifying potassium channel KCNH2 (Q12809 whole entry): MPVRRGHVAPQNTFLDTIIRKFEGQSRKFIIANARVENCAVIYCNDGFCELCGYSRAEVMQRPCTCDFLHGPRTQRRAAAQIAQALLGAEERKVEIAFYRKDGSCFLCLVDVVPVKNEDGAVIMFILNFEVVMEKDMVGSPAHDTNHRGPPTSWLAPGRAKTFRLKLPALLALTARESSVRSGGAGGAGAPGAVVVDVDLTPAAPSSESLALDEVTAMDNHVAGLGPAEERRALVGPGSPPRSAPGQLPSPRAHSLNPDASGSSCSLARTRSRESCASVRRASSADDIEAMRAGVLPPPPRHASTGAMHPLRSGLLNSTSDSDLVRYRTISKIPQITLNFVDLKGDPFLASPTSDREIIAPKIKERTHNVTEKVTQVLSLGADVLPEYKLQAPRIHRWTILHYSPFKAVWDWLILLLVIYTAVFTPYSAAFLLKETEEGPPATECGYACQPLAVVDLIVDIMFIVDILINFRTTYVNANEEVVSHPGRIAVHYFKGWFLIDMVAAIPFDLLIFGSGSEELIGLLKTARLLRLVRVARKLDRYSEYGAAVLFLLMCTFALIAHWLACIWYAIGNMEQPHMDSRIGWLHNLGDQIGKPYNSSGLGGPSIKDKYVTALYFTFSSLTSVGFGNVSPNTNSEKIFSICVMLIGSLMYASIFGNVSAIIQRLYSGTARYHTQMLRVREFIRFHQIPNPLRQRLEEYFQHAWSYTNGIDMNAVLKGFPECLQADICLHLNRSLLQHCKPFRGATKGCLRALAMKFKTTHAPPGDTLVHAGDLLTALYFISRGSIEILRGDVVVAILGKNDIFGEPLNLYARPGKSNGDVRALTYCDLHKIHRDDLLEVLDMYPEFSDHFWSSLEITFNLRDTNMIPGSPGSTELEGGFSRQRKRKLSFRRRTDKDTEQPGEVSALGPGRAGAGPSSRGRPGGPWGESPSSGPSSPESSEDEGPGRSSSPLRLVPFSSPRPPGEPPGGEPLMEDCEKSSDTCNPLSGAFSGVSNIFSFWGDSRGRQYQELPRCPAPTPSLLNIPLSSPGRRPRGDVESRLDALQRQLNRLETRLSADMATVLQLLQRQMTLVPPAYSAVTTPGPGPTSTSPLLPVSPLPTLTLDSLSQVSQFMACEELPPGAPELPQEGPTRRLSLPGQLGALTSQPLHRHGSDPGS
Data set [12] relates to Mus musculus. The experiment in a line: Antiasthmatic activity in ovalbumin-sensitized BALB/c mouse assessed as inhibition of methacholine-induced bronchoconstriction at >/= 0.01 mg/kg, iv administered prior to metacholine-challenge by whole body plethysmography. In kind it is functional, organism-based. Further details: dose 0.01 mg/kg. To be noted: TDE = time-dependent effect.

A further data set deals with Salmonella typhimurium. As to the kind of experiment: Mutagenic activity in Salmonella Typhimurium. The following applies: salmonella enterica subsp. enterica serovar typhimurium. In kind it is toxicity, organism-based.
The species entered for the next data set is Rattus norvegicus. As to the kind of experiment: Antihypertensive activity in rat DAHL/S model assessed as reduction in high dietary salt-induced hypertension.
The subject of data set [13] is Mus musculus. As to the kind of experiment: Antiasthmatic activity in ovalbumin-sensitized BALB/c mouse assessed as inhibition of ovalbumin-induced easonophil infiltration into lungs at 0.0005 to 30 mg/kg, iv administered from 30 mins to 72 hrs prior to assesment by light microscopy. In kind it is functional, organism-based. Put shortly:
as §3

In data set [14] the test system is Mus musculus. The experiment in a line: Antiasthmatic activity in ovalbumin-sensitized BALB/c mouse assessed as inhibition of methacholine-induced bronchoconstriction at 0.0005 to 30 mg/kg, iv administered from 30 mins to 48 hrs prior to assessment by whole body plethysmography.
Data set [15] relates to Mus musculus. The experiment in a line: Antiasthmatic activity in C57B1/6 mouse COPD model assessed as inhibition of porcine pancreatic elastase-induced emphysema at 0.1 to 10 mg/kg, po after 7 to 14 days by light microscopy. Type of data set: functional, organism-based.

The source made the active and inactive calls. No cut-off for these calls is given here. Some results are limits rather than exact numbers.

Turning to `Cc1cc(C(N)=O)ccc1-n1c(CCC(=O)O)ccc1-c1ccccc1`, in [1], the bioavailability – broadly, the share of a dose that reaches the circulation, judged against a reference dose that is usually intravenous – turned out to be 46.8%. Also, the clearance (as a rule, the rate of elimination divided by the concentration) in [2] was 11.8 mL/min/kg. Moreover, the IC50 (commonly the concentration that gives 50% inhibition) in [3] was determined as 360 nM.

In turn, `Cc1cc(C(N)=O)ccc1-n1c(Cc2nnn[nH]2)ccc1-c1ccc(Br)cc1` registered an IC50 in data set [3] of 560 nM.

Consider `Cc1cc(C(N)=O)ccc1-n1c(CCC(=O)O)ccc1-c1ccc(-n2ccnc2)cc1` [N6022], for which the results for the NOAEL at 96 h in data set [4] and in [7] were 100 mg/kg and 30 mg/kg, respectively. Besides, in the data set filed under Homo sapiens, the inhibition – broadly, the percentage by which the read-out fell short of the control – was found to be 66%. For the same molecule, the Activity result with Mus musculus [5] was “Dose-dependent effect”; in the data set with Mus musculus [12], “tde”; in the data set on Salmonella typhimurium it was “Non-toxic”. In addition, the outcome in the data set with Mus musculus [6], in the data set with Mus musculus [8], with Mus musculus [9] and with Mus musculus [10] was Active. For the same molecule, the INH in [11] was above 100 µM. The molecule also gave an IC50 in [3] of 20 nM.

On to `Cc1cc(C(N)=O)ccc1-n1c(CCC(=O)O)ccc1-c1ccc(F)cc1`, for which, in [3], half-maximal inhibition (IC50) was put at 500 nM.

Take `COc1ccc(-c2ccc(CCC(=O)O)n2-c2ccc(C(N)=O)cc2C)cc1`: the result in the data set filed under Rattus norvegicus, with Mus musculus [6], with Mus musculus [13], in the data set on Mus musculus [9], in the data set with Mus musculus [14] and in the data set with Mus musculus [15] was Active. The no-observed-adverse-effect level (NOAEL) – broadly, the highest dose or exposure tested at which no adverse effect was seen – at 96 h in [7] was 50 mg/kg. Moreover, half-maximal inhibition in data set [3] (IC50) was put at 210 nM.

`CCCOc1cc(Cl)ccc1-c1ccc(CCC(=O)O)n1-c1ccc(C(N)=O)cc1C` returned an IC50 in data set [3] of 110 nM. That is a sub-micromolar value.

Take `Cc1cc(C(N)=O)ccc1-n1c(CCC(=O)O)ccc1-c1ccc(Br)cc1`: the bioavailability in data set [1] turned out to be 18%. Besides, the outcome in the data set filed under Rattus norvegicus, with Mus musculus [6], in the data set with Mus musculus [13], with Mus musculus [9], in the data set on Mus musculus [14] and in the data set on Mus musculus [15] was Active. Further, the NOAEL at 96 h in data set [7] was 50 mg/kg. In data set [2], this molecule showed a clearance of 21.4 mL/min/kg. In data set [3], this molecule registered an IC50 of 160 nM.

On to `Oc1ccc(-n2c(CCc3nnn[nH]3)ccc2-c2ccc(Br)cc2)cc1`, for which the IC50 in [3] came out at 450 nM.

With `Cc1cc(C(N)=O)ccc1-n1c(CCC(=O)O)ccc1-c1ccc(C(F)(F)F)cc1`, the IC50 in data set [3] was 3990 nM.

On to `Cc1cc(C(N)=O)ccc1-n1c(CCC(=O)O)ccc1-c1ccc(C#N)cc1`, for which the bioavailability in data set [1] was 16.3%. Besides, the clearance in data set [2] is 25.5 mL/min/kg. Moreover, half-maximal inhibition in data set [3] (IC50) was put at 563 nM.

For the molecule `Cc1cc(C(N)=O)ccc1-n1c(CCC(=O)O)ccc1-c1ccc(Cl)cc1O`, in data set [1], the bioavailability turned out to be 2.72%. For the same molecule, the outcome in the data set listed under Rattus norvegicus, with Mus musculus [6], with Mus musculus [13], in the data set with Mus musculus [9], in the data set on Mus musculus [14] and in the data set with Mus musculus [15] was Active. In data set [2], this molecule registered a clearance of 33.4 mL/min/kg. The molecule also came in with an IC50 in data set [3] of 55 nM.

As to `Cc1cc(C(N)=O)ccc1-n1c(CCC(=O)O)ccc1-c1ccc(Cl)cc1C(N)=O`, the IC50 in data set [3] worked out at 160 nM.

As for `Oc1ccc(-n2c(CCc3nnn[nH]3)ccc2-c2ccc(-n3ccnc3)cc2)cc1`, the IC50 in [3] stood at 300 nM.

As to `CCOc1cc(Cl)ccc1-c1ccc(CCC(=O)O)n1-c1ccc(C(N)=O)cc1C`, half-maximal inhibition in [3] (IC50) was put at 170 nM.

Turning to `Cc1cc(C(N)=O)ccc1-n1c(CCC(=O)O)ccc1-c1ccc(Cl)cc1N(C)C`, the concentration for half-maximal inhibition (IC50) in [3] came out at 350 nM. Against the preceding molecule, the IC50 is about 2.1-fold higher.

In data set [1], `NC(=O)c1ccc(-n2c(CCC(=O)O)ccc2-c2ccccc2)cc1` had a bioavailability of 86.5%. The clearance in [2] came out at 8.9 mL/min/kg. The IC50 in data set [3] amounted to 570 nM.

Regarding `Cc1cc(C(N)=O)ccc1-n1c(CCC(=O)O)ccc1-c1ccc(Cl)cc1C(F)(F)F`, the IC50 in [3] was determined as 330 nM.

`Cc1cc(C(N)=O)ccc1-n1c(CCC(=O)O)ccc1-c1ccc(Cl)cc1Cl` came in with an IC50 in data set [3] of 160 nM.

On to `Cc1cc(C(N)=O)ccc1-n1c(CCC(=O)O)ccc1-c1ccc(Cl)cc1F`, for which the IC50 in data set [3] turned out to be 120 nM.

`COc1ccc(-c2ccc(Cc3nnn[nH]3)n2-c2ccc(C(N)=O)cc2C)cc1` yielded an IC50 in data set [3] of 2910 nM.

For the molecule `Cc1cc(C(N)=O)ccc1-n1c(CCC(=O)O)ccc1-c1ccc(Cl)cc1`, the bioavailability in [1] came out at 20.7%. For the same molecule, in data set [2], the clearance is 16 mL/min/kg. The IC50 in data set [3] was determined as 120 nM.

As to `COc1cc(Br)ccc1-c1ccc(CCC(=O)O)n1-c1ccc(C(N)=O)cc1C`, the bioavailability in data set [1] stood at 21.8%. Moreover, the clearance in data set [2] turned out to be 22.4 mL/min/kg. The same molecule came in with an IC50 in data set [3] of 96 nM.

In [1], `COc1cc(Cl)ccc1-c1ccc(CCC(=O)O)n1-c1ccc(C(N)=O)cc1C` showed a bioavailability of 22.4%. In addition, the outcome in the data set listed under Rattus norvegicus, in the data set on Mus musculus [6], with Mus musculus [13], in the data set on Mus musculus [9], in the data set with Mus musculus [14] and with Mus musculus [15] was Active. In addition, the clearance in [2] turned out to be 20.2 mL/min/kg. This molecule also showed an IC50 in [3] of 56 nM.

Regarding `COc1ccc(-c2ccc(CCC(=O)O)n2-c2ccc(C(N)=O)cc2C(F)(F)F)cc1`, the IC50 in data set [3] was found to be 450 nM.

Regarding `Cc1cc(C(N)=O)ccc1-n1c(CCC(=O)O)ccc1-c1ccc(C(N)=O)cc1`, in data set [3], the IC50 came to 3920 nM.

In turn, `COc1ccc(-c2ccc(CCC(=O)O)n2-c2ccc(C(N)=O)cc2Cl)cc1` returned an IC50 in data set [3] of 190 nM. This IC50 is about 21-fold lower than that of the molecule before.

On to `Oc1ccc(-n2c(Cc3nnn[nH]3)ccc2-c2ccc(Br)cc2)cc1`, for which half-maximal inhibition in [3] (IC50) was put at 4350 nM. This IC50 is about 23-fold higher than that of the molecule before.

In data set [3], `Cc1cc(C(N)=O)ccc1-n1c(CCC(=O)O)ccc1-c1ccc(O)cc1` returned an IC50 of 160 nM.

Take `COc1ccc(-c2ccc(CCC(=O)O)n2-c2ccc(C(N)=O)cc2C)c(Cl)c1`: 200 nM corresponded to half-maximal inhibition in data set [3] (IC50).

Molecule `Cc1cc(C(N)=O)ccc1-n1c(CCC(=O)O)ccc1-c1ccc(Cl)cc1NC=O` yielded an IC50 in [3] of 580 nM.

In turn, `Oc1ccc(-n2c(Cc3nnn[nH]3)ccc2-c2ccc(-n3ccnc3)cc2)cc1` yielded an IC50 in data set [3] of 18 nM.

As for `COc1ccc(-c2ccc(CCC(=O)O)n2-c2ccc(C(N)=O)cc2F)cc1`, in data set [3], the IC50 is 240 nM.

In [3], `Cc1cc(C(N)=O)ccc1-n1c(CCc2nnn[nH]2)ccc1-c1ccc(Br)cc1` returned an IC50 of 190 nM.

Consider `COc1ccc(-c2ccc(CCC(=O)O)n2-c2ccc(C(N)=O)cc2)cc1`, for which the IC50 in [3] is 460 nM.

`COc1ccc(-c2ccc(CCc3nnn[nH]3)n2-c2ccc(C(N)=O)cc2C)cc1` showed a half-inhibitory concentration (IC50) in data set [3] of 1530 nM. Compared with the last molecule, the IC50 is about 3.3-fold higher.

The values are drawn from ChEMBL document CHEMBL1949493, “Discovery of s-nitrosoglutathione reductase inhibitors: potential agents for the treatment of asthma and other inflammatory diseases” (ACS Med Chem Lett, 2011).
